# Compounds with a hit are over-represented: about 5.3% of the library has one in this group of screens.
# Mdm2 MdmX PPI – disrupts the human Mdm2-MdmX interaction | O15151+Q00987 | SaOS-2 split-luciferase Mdm2/MdmX complementation, luminescence | inhibition, % at 8 µM | 3% of 330,000 active;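 active means inhibition of at least 50% at 8 µM in the primary screen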
# Beta cell apopt – beta cell apoptosis inhibition; protection from apoptosis, % (test concentration not listed); INS-1E cytokine-induced death, ATP luminescence, 48 h; percent of positive-control rescue, neutral wells zero; 0.8% of 300,000 active;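 active means Every replicate reaches about 75%, or at least half do and their mean reaches it too, limit read from the data; inconclusive means At least half of replicates reach the limit but their mean does not; inactive means Under half of replicates reach the limit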;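 further: higher means more ATP so stronger rescue from cytokine killing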
# T cruzi repl – T. cruzi replication inhibition. T. cruzi beta-gal in NIH3T3, luminescence, 90 h. inhibition, % (test concentration not listed). 1.4% of 300,000 active;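 active means mean inhibition across valid replicates above about 55%, limit read from the data; inconclusive means mean below that limit but half or more replicates reach it; inactive means mean below it, under half of replicates reach it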;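 further: signal also drops with host cell toxicity which is not excluded here; higher percent means less beta-gal luminescence so fewer parasites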
#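 Test system: β-gal T. cruzi (Tulahuen C4) inside NIH/3T3 cells / Quantity: 5,000 cells/well / Measured by: luminescence from GalScreen with 0.05% NP40, read after 60 min / Medium: DMEM plus 2% FBS / Measure: parasite load inhibition, % / Reagent: Tulahuen C4 trypomastigotes, 5000/well / Schedule: co-culture of at least 90 h after 3 h attachment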
# CSC inhib – blocks cancer stem cells | cancer stem cell-like cells viability, luminescence | inhibition, % at 7.5 µM | 1.1% of 300,000 active; in the data active means inhibition above about 75%; inconclusive means no clear call, values can overlap the other calls; tested in HMLE shEcad cells
# NLRP3 yeast inh – NALP3 inhibition in yeast. AID 2825. 0.39% of 330,000 active. inhibition, % at 10 µM. Yeast reconstituted NLRP3/ASC/caspase-1, beta-gal luminescence, 24 h;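 active means inhibition of 50% or more; inactive means inhibition below 50%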
# Calb FLC – C. albicans growth modulation with fluconazole; C. albicans CaCi-2 (fluconazole-resistant clinical isolate) + fluconazole, Alamar Blue growth, 48 h; growth inhibition, % (no concentration beside the values); 0.57% of 300,000 active;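 active means growth inhibition above about 58% in most replicates, limit read from the data, passing the limit was not always enough; inconclusive means exactly half the replicates above a set limit; inactive means most replicates below a set limit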;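 further: all wells also contain fluconazole at 8 µg/ml as a sub-toxic cotreatment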
# Hits are given with their value; n = inactive; u = inconclusive; x = no result shown.
SMILES,Mdm2 MdmX PPI,Beta cell apopt,T cruzi repl,CSC inhib,NLRP3 yeast inh,Calb FLC
CCOC(=O)c1nc(C)sc1-c1ccnn1S(=O)(=O)c1cccc(Cl)c1,n,n,x,n,n,n
COc1ccc(N2C(=O)N3[C@H](c4ccc(Br)cc4)[C@@H]4C(=O)N(C(C)(C)C)C(=O)[C@@H]4[C@]3(Cc3ccccc3)C2=O)cc1,n,n,n,n,n,n
CCOC(=O)N1CCN(C(=O)CC(C(=O)N2CCc3ccccc32)n2ccnc2)CC1 (configuration not stated),n,x,63,x,n,n
CCC(=O)N1CCN(c2ccc(NC(=O)c3ccc([N+](=O)[O-])o3)cc2)CC1,x,x,72,x,x,u
CCN(/N=C/c1cccs1)c1cc(=O)n(C)c(=O)[nH]1,n,n,n,n,n,n
Cc1ccc(S(=O)(=O)n2ccnc2)cc1C,n,n,n,n,n,n
Cc1ccc(-c2nn(-c3ccccc3)cc2C(=O)OCC(=O)Nc2ncc(Cl)cc2Cl)cc1,n,n,n,n,n,n
CS(=O)(=O)N(CC(=O)NCc1ccccc1)c1ccc(Cl)cc1,n,n,n,n,n,n
Cc1cc(-c2ccccc2)nc2c(Br)c(=O)[nH]n12,n,n,n,n,n,n
COC(=O)/C(=N\Nc1ccc(Cl)cc1)Sc1nnc(-c2ccc(OC)cc2)n1C,n,n,n,n,n,84.1
Cc1ccc(N(C(=O)c2snc(C(N)=O)c2N)C(C(=O)NCCC(C)C)c2ccco2)cc1 (configuration not stated),n,n,55.9,n,n,n
COCc1cc(CN2CCCC(C(=O)c3cccc(C(F)(F)F)c3)C2)ccc1OC (configuration not stated),n,n,66,n,n,n
O=C(c1ccc(Cl)c([N+](=O)[O-])c1)N1CCN(c2ccccn2)CC1,n,n,n,n,n,n
O=C(NNc1ccnc2cc(Cl)ccc12)C1CCCCC1,n,127.1,n,n,n,n
COCCNC(=O)CNC(=O)c1nn(-c2ccc(OC)c(Cl)c2)c(=O)c2ccccc12,n,n,n,n,n,n
CN(C)c1ccc(CNCCC2CCOC(C)(C)C2)cc1 (configuration not stated),n,n,58,n,n,n
CC(=O)C1=C(O)C(=O)N(c2ccc(C)cc2)C1c1ccccn1 (configuration not stated),n,n,n,n,n,n
CCOC(=O)c1c(NC(C)=O)sc2c(O)cccc12,n,n,n,n,n,n
CCCCc1ccc(/C(C)=N/Nc2cc(N3CCOCC3)nc(C)n2)cc1,n,n,62,80,n,n
N#C/C(=C(/O)c1ccc2c(c1)OCO2)c1nc2cc(C(F)(F)F)ccc2s1,n,n,n,79,n,n
Cn1ccnc1C(=O)c1cc(SCC(=O)NC2CC2)nc2ccccc12,n,n,n,n,n,n
COCCn1c(=NC(=O)CCS(=O)(=O)c2ccccc2)sc2cc(C(=O)OC)ccc21,n,n,n,n,n,x
O=C(N/N=C/c1ccncc1)c1cc2ccccc2cc1O,n,n,n,n,n,91
CC(=O)Nc1ccc(OCC(=O)Nc2ccc(Cl)c(S(=O)(=O)N3CCOCC3)c2)cc1,n,n,x,n,n,x
O=C(NCC1CCCO1)C(c1ccc(F)cc1)N(Cc1ccc(F)cc1)C(=O)Cn1nnc(-c2cccs2)n1 (configuration not stated),n,n,n,n,n,104
SMILES,Mdm2 MdmX PPI,Beta cell apopt,T cruzi repl,CSC inhib,NLRP3 yeast inh,Calb FLC
CS/C(=C\[N+](=O)[O-])Nc1ccc(Cl)cc1,n,n,n,n,n,102
N/C(=N\OC(=O)N1c2ccccc2Sc2ccccc21)c1ccccc1,n,n,82,n,n,94
COc1ccc(CNC(=O)CSc2nnc(C)c(=O)[nH]2)cc1,n,n,n,n,n,n
CCn1cc(C(=O)N2CCc3ccccc32)c(=O)c2cc(S(=O)(=O)N3CCCC3)ccc21,n,n,n,n,n,n
Fc1cccc(NC(=S)NCc2ccccn2)c1,n,n,n,x,n,n
O=C(c1ccc2c3c(cccc13)CC2)C1CCCN(Cc2cccnc2)C1 (configuration not stated),n,n,62,x,n,n
CC(C)OCCCNC(=S)N1CCC(C(=O)c2ccc(Cl)cc2)CC1,n,102.0,n,n,n,n
CN(CCOc1ccccc1)CC(O)COCc1ccccc1F (configuration not stated),n,n,55,n,n,n
Clc1ccc2nc(-c3ccc4c(c3)OCO4)cn2c1,n,n,n,n,n,n
Cn1c(-c2ccsc2)c(-c2cccs2)c2cc(Br)ccc21,n,n,x,80,n,x
C=CCc1c(C)nc(-c2ccccc2)nc1N/N=C/c1ccncc1,n,n,55,n,n,n
CCCN(CC(=O)Nc1ccccc1C)C(=O)COc1c(C)cccc1C,n,n,x,x,n,x
COc1cc(OC)cc(C(=O)NC2CCN(Cc3nnnn3Cc3ccc(F)cc3)CC2)c1,n,n,n,n,n,116
O=[N+]([O-])c1ccc(/C=N/Nc2ccnc3cc(Cl)ccc23)o1,n,107,n,n,n,n
CCOc1cc(CNCCCN2CCOCC2)ccc1OCC(=O)NC(C)(C)C,n,n,63,n,n,n
N#Cc1nc(-c2ccc(F)cc2)oc1NCCCn1ccnc1,n,n,n,n,n,n
C[C@@H]1CCC[C@]2(O[C@@H](CCO)C[C@H](O)[C@H]2O)O1,n,n,n,n,n,n
O=C(NNC(=O)c1cc(-c2ccc(Cl)cc2)nc2ccccc12)c1csc(N2CCOCC2)n1,n,n,n,n,n,82
CC(C)(C)c1ccc(C(=O)Nc2ccc(O)c3c(=O)cc(-c4cccc(Cl)c4)oc23)cc1,n,n,n,n,n,n
Cn1c(CCNC(=O)C2CCCCC2)nc2cc(NC(=O)c3cccs3)ccc21,x,x,n,x,x,n
O=C(CN1c2ccccc2Sc2ccccc21)NNC(=O)Nc1ccc(Cl)c(Cl)c1,n,x,n,101.4,n,n
Cc1sc2ncnc(N3CCN(S(=O)(=O)c4ccc(C(C)(C)C)cc4)CC3)c2c1C,n,124,x,n,n,x
Nc1c(C(O)(C(F)(F)F)C(F)(F)F)cc(C(O)(C(F)(F)F)C(F)(F)F)c2ccccc12,n,n,n,124,n,n
COc1ccc(/C=C2/C(=O)N(c3nc4ccccc4s3)N=C2CSc2ccc(Cl)cc2)cc1,n,n,n,92,n,n
N#Cc1ccc(-c2ccccc2)nc1SCC(=O)c1cccc(Cl)c1,n,n,n,n,n,n
COc1cc(OC)cc(C(=O)NN2CCCCC2)c1,n,n,n,x,n,n
Cc1ccc(Nc2nnc(SCC(=O)NCC3CCCO3)s2)cc1C (configuration not stated),n,n,x,n,n,x
CSc1ncccc1C(=O)OCC(=O)N1CCCC1,n,n,x,n,n,x
O=C(COC(=O)c1cccc(S(=O)(=O)N2CCCCCC2)c1)NCc1ccc(Cl)cc1,n,x,x,x,n,x
Cc1cc(C)n(Cc2ccc(NC(=O)c3ccc(COc4ccccc4Br)cc3)cc2)n1,n,78.3,59.7,125.3,n,n

# Compound activity as filed in PubChem.
